HSV augment: enhancers of HSV replication in host cells, fold increase, host cell viability; HSV replication augmentation in cells; maximum fold increase; 220,000 compounds, 0.005% hits; in the data active = maximum fold increase above about 1.5; tested in PC3 cells
Mdm2 ligase inh: MDM2-luciferase reporter signal enhancers, primary screen, MDM2 E3 ligase inhibitor project, cell-based, luminescence, 1536-well; E3 ubiquitin-protein ligase Mdm2 (Homo sapiens), Q00987; cell-based MDM2 ubiquitination luciferase reporter, 2 h; 0 = plate control, 100 = twice control, blank-subtracted; signal enhancement, % at 5 µM; 210,000 compounds, 0.11% hits; AID 1230, 2008;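 active = signal enhancement of 30% or more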;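 note: luminescence tracks abundance of the self-degrading MDM2-luciferase fusion protein; higher signal means inhibition of MDM2 E3 ligase activity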
Target sequence (Q00987 whole entry, looked up, the tested form may be a part): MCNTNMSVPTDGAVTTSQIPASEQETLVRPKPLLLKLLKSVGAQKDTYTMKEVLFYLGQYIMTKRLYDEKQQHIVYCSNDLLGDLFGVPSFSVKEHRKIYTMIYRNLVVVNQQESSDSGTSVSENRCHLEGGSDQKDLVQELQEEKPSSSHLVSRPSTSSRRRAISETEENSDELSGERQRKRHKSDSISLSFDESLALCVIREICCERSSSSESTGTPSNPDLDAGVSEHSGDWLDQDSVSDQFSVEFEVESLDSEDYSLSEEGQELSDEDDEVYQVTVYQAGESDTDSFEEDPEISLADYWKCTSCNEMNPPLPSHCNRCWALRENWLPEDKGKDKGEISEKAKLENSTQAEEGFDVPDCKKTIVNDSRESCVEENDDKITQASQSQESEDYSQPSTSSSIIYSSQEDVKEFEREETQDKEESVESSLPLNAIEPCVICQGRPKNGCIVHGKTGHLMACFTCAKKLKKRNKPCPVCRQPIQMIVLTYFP
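Material: stable MDM2–luciferase fusion reporter cells / Quantity: 2000 cells/well / Dosing: single 5 µM compound dose, 0.2% final DMSO / Buffer or medium: DMEM / Schedule: 4 h cell settling then 2 h compound exposure, 37 °C / Detection: luminescence with SteadyLite reagent, 15 min at room temperature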
Rad51 HR inh: human RAD51 strand exchange inhibitors, primary screen, biochemical, fluorescence | DNA repair protein RAD51 homolog 1 (Homo sapiens), Q06609 | hRad51 DNA strand exchange, fluorescence dequenching | inhibition, % at 10 µM | 200,000 compounds, 0.085% hits | AID 1385, 2008;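 active = inhibition above 40% at the single screening dose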;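 note: 0% = DMSO control wells and 100% = blanks with heterologous ssDNA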
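Material: human Rad51–ssDNA filaments; Probe or stimulus: labelled 47-mer dsDNA for strand exchange; Doses: single 10 µM dose; Incubation: 37 °C 15-min filament assembly, 30-min compound preincubation, 15-min exchange; Technique: FRET fluorescence dequenching, excitation 485 nm, emission 520 nm; Measure: Fluorescence-based percent inhibition, control- and blank-normalised; Benchmarks: plate control and blank wells.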
Hsp70 act: Hsp70 transcriptional activators, primary screen, cell-based, HeLa, Hsp70 promoter luciferase, luminescence, 10 µM. HeLa Hsp70 promoter luciferase reporter; scaled: vehicle 0, proteasome-inhibitor control 100%. activation, % at 10 µM. 200,000 compounds, 0.04% hits. AID 1203, 2008;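 active = activation above the mean across all tested compounds plus 3 SD, cutoff set per campaign, cut at about 5.5% in these data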;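 note: 100% = MG132 at 30 µM as the positive control and 0% = DMSO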
HSF1 inhib: HSF1 inhibitors in luciferase reporter cells, primary screen, cell-based, NIH3T3, luminescence; NIH3T3-HGL HSE-luciferase, MG132-induced, luminescence 8 h; stronger effect = lower value; activity change, negative = inhibition, % at 7.5 µM (by protocol); 300,000 compounds, 0.77% hits; AID 2098, 2009;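 active = more than half of replicate wells show activity change below -50%, luminescence cut by over half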;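 note: luciferase reports HSF-1 transcriptional activity via heat shock element; 0% = median of DMSO wells and -100% = zero luminescence signal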
HSF-1 act: HSF-1 activators, primary screen, NIH3T3-HGL cells, MG132 stress, luminescence, single point; NIH3T3-HGL HSF-1 luciferase reporter, 8 h; 100% = twice DMSO control signal; activation, % at 9 µM; 300,000 compounds, 1.7% hits;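 active = mean replicate activation of at least 50% with a set share of replicates each reaching 50%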;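 note: 0% = median of the neutral control wells and 100% = twice that signal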
* = called active by the depositor; i = inactive; . = no result shown. A selection: hits, their analogues and other compounds. The true share with any hit is near 2.6%.

SMILES	HSV augment	Mdm2 ligase inh	Rad51 HR inh	Hsp70 act	HSF1 inhib	HSF-1 act
CC(C)Oc1ccc(C(=O)Nc2c3c(nn2-c2ccccc2)CS(=O)(=O)C3)cc1	.	.	.	.	-2.7	12.4
Cc1ccc2oc(-c3ccccc3)nc2c1	i	-58.6	7.4	-0.2	35.5	69.1*
COc1cccc(NC(=O)NCc2ccccc2F)c1	i	-12.3	15.3	-0.1	10.8	21.0
COC(=O)/C(=C\C(=O)c1ccccc1)Nc1ccc(OC)cc1	i	-0.9	4.2	.	23.9	50.6*
Cc1ccc2nc(NC(=O)Cc3cccs3)sc2c1	i	-20.7	-1.1	-0.2	25.5	45.4
Cc1cc(C)nc(NC(=O)c2ccc3c(c2)OCO3)c1	i	-13.6	8.8	-0.3	19.2	12.1
Cc1cccc(C)c1C(=NCCN(C)C)c1ccccc1	.	.	.	.	-2.7	-3.6
Nc1nnc(/C=C/c2ccccc2)s1	i	-6.8	-9.7	-0.2	11.4	24.9
C/C(=N/OCc1ccc(Br)cc1)c1ccccn1	i	-20.4	3.0	0.2	22.4	84.0*
CCC(=O)NC(=S)Nc1ccc(NC(=O)COc2ccc(Cl)c(C)c2)cc1	i	2.9	-5.0	0.1	45.2	79.2*
COc1ccccc1-c1nc(-c2ccccn2)no1	i	-65.2	4.7	-0.2	-9.8	-7.1
CCSc1nnc(NC(=O)c2cccnc2Cl)s1	i	.	-3.9	0.1	18.2	55.1*
O=C(O)CCc1nc(-c2cccs2)no1	.	0.4	.	-0.3	1.2	-0.7
Cc1ccc(/C=C2\SC(=S)N(CCCC(=O)NNC(=O)c3ccccc3O)C2=O)cc1	i	2.5	-18.4	.	-51.5*	-56.1
O=[N+]([O-])c1ccc(N2CCc3ccccc3C2)cc1	.	.	.	.	71.4	72.6*
O=C1CC(c2ccccc2)CC(O)=C1C=Nc1ccc(Cl)cc1 (stereo not drawn)	i	-10.3	1.6	-0.2	103.8	141.4*
N#Cc1ccc(C23CC4(C2)[C@H](CN(CC2CCCCC2)[C@@H]4c2ccccc2)C3c2ccc(Cl)nc2)cc1 (stereo partly drawn)	i	15.8	-9.4	.	-5.6	-4.0
C(=N\Nc1nc2ccccc2[nH]1)/c1cccs1	i	-12.8	4.0	-0.1	99.4	112.9*
O=C(N/N=C/C(Cl)=C\c1ccccc1)c1ccco1	i	-14.8	.	.	31.9	46.2
CC(=O)N1N=C(c2ccccc2)CC1c1ccccc1[N+](=O)[O-] (stereo not drawn)	i	9.3	-4.7	-0.1	76.3	109.4*
O=C1CC(c2ccccc2)CC(O)=C1C=Nc1ccccc1Cl (stereo not drawn)	i	8.4	.	-0.2	11.7	5.5
COc1ccccc1CN1CCCC(CN(CCN(C)C)C(=O)C2CCCC2)C1 (stereo not drawn)	.	.	.	.	-61.7*	-70.8
COc1ccc(C2Nc3ccccc3C(=O)N2NS(=O)(=O)c2ccc(C)cc2)cc1 (stereo not drawn)	i	-25.0	-2.8	-0.1	46.6	56.8*
COc1cc(C=O)ccc1OC(=O)c1ccc(C(C)C)cc1	i	-4.8	-2.9	-0.2	-91.2*	-93.0
c1ccc(-n2cnc3cc(NCc4cccs4)ccc32)cc1	i	-40.3	-1.8	-0.2	-66.6*	-68.8
SMILES	HSV augment	Mdm2 ligase inh	Rad51 HR inh	Hsp70 act	HSF1 inhib	HSF-1 act
CC(=O)NC(=S)Nc1ccc(NC(=O)COc2ccc(C(C)C)cc2)cc1	i	-3.3	.	-0.2	3.7	23.9
CCC(C(=O)OCC(=O)Nc1cc(Cl)ccc1Cl)c1ccccc1 (stereo not drawn)	i	-12.1	-10.5	-0.2	-65.9*	-74.2
O=C(CN(CC1CCCO1)S(=O)(=O)c1ccc(S(=O)(=O)NC2CC2)cc1)Nc1ccccc1 (stereo not drawn)	i	-14.8	11.3	-0.3	61.2	115.2*
c1ccc(CCNc2nc(-c3ccncc3)cs2)cc1	i	-9.0	8.4	-0.2	14.8	10.0
CCN(CC)C(=O)Cn1cnc2sc(C(=O)NCCCN3CCOCC3)c(C)c2c1=O	.	.	.	.	-1.0	-2.2
CC1=Nc2ccccc2/C1=C\c1nc(-c2ccccc2)oc1O	i	-1.1	21.0	-0.2	0.7	-11.9
Cc1ccc2c(c1)CCCN2S(=O)(=O)c1cccc(C(=O)Nc2ccccc2C(=O)O)c1	.	.	.	.	-9.5	-17.9
CC(NS(=O)(=O)c1ccc(OCC(=O)NCc2ccccn2)cc1)c1ccccc1 (stereo not drawn)	.	.	.	.	-0.3	-17.6
Cc1sc(/C=C2\C(=O)ON=C2c2ccccc2)cc1Br	i	1.7	.	0.0	5.3	22.9
Cn1c(CCN2CCCCC2)nc2cc(NC(=O)COc3ccccc3)ccc21	.	.	.	.	53.7	57.9*
COc1ccc(-c2cn3cc(C)ccc3n2)cc1F	i	-70.5	.	-0.4	23.9	59.2*
COc1ccc(-n2ncc3c(N(C)C4CCCCC4)ncnc32)cc1	.	.	.	.	-85.0*	-87.3
O=C(NCc1ccco1)c1ccc(CNc2c(N3CCCCC3)c(=O)c2=O)cc1	.	.	.	-0.1	-5.8	9.5
O=C(CSc1nnc(CNc2ccccc2)o1)N1CCCc2ccccc21	.	-5.1	.	-0.2	3.6	5.2
C/C(N)=C(/C#N)C(=O)CSc1nnc(NC(C)C)s1	i	1.9	-7.9	-0.1	4.3	2.6
Cc1cccc(NC(=O)Nc2cc(C)cc(C)n2)c1	i	-88.7	-8.9	0.4	19.4	53.3*
O=C(Cc1c(F)cccc1Cl)NNC(=O)Nc1ccc2c(c1)OCO2	.	.	.	.	-10.2	1.7
O=C(NCc1cccs1)c1ccc([N+](=O)[O-])cc1Cl	i	-11.6	-9.7	-0.5	-69.5*	-72.7
COc1ccc(CCNCC(O)COc2ccc(OC)cc2C(C)(C)C)cc1 (stereo not drawn)	.	.	.	.	-3.3	16.0
Cc1cc(C)n2nc(-c3ccc(Br)cc3)cc2n1	.	.	.	.	27.2	51.6*
O=C(CCN1C(=O)/C(=C/c2cccs2)SC1=S)Nc1ccccc1O	.	.	.	.	42.6	69.3*
Cc1cc(NC(=O)CCN2CCCCC2)ccc1Br	.	.	.	.	-4.6	-9.1
CCn1cc(C(=O)NC(C)C23CC4CC(CC(C4)C2)C3)cn1 (stereo not drawn)	i	-9.9	-4.0	-0.2	-0.5	7.1
